# Assay results as given in the EternaBench riboswitch data.
# Test system: MS2 coat protein
# Assay: apparent Kd, MS2 coat protein; higher = weaker binding; RNA-MaP array; FMN 200 µM where present
# Method in brief: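 SNAP-549-labelled MS2 coat protein, doubled from 0.7 or 1.5 nM to 3 µM, was titrated over designs transcribed by stalled E. coli RNA polymerase on Illumina sequencing-chip clusters. Titrations were run without and then with constant ligand in 100 mM Tris-HCl pH 7.5, 80 mM KCl, 4 mM MgCl2, BSA, DTT, yeast tRNA and Tween-20. The apparent Kd is the median of filtered per-cluster fits to green signal normalised to red-channel RNA signal and control-cluster median Fmax.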
# [1] = designed as: ON switch for flavin mononucleotide, no ligand
# [2] = ligand present: flavin mononucleotide, designed as: ON switch for flavin mononucleotide
# [3] = designed as: OFF switch for flavin mononucleotide, no ligand
# [4] = ligand present: flavin mononucleotide, designed as: OFF switch for flavin mononucleotide
sequence,measurement,setting,value
AGUAAGAUGCAGAAGGUGUUAGCUAGAGCUACGACAUGAGGAUCACCCAUGUACUAGAAAACGUACAAGGAUAUGCAUCUUACA,apparent Kd,[1],7.36 nM
same,apparent Kd,[2],5.98 nM
AUUUAAUUUAGCGAGAUCACAUGAGGAUCACCCAUGUAUAUAUAGGAUAUCAGCUCGAAUAGAGCUGAGAAGGAUAUAUACCGC,apparent Kd,[3],90.3 nM
same,apparent Kd,[4],157 nM
GGAUUACAUGAGGAUCACCCAUGUGAGGAUAUCGAUGUCCUCAGUAGAGUGCGGGACUCGAGAAGGCACUUGGA,apparent Kd,[3],70.1 nM
same,apparent Kd,[4],95.9 nM
AUAAUGUGAGGAUAUAUGUAUCACGGUGAUACACCGUGAUGAUAGAAGGUACAUGAGGAUCACCCAUGUAGGGC,apparent Kd,[3],36.6 nM
same,apparent Kd,[4],72.7 nM
AUGGUUGUCGUAGGAUAUGUAGGAUAUUCCUACAUGAGGAUCACCCAUGUUCGCAUGGAAGAAGGACGGAAGGACGAUGACCAA,apparent Kd,[1],249 nM
same,apparent Kd,[2],118 nM
GGAAACUACGAGAAGGACAUGUGGUCCUUCAGUUACAUGAGGAUCACCCAUGUAGGAUAUCGUAGUUUCAGGAUCGUGAGAUCC,apparent Kd,[3],33 nM
same,apparent Kd,[4],12.8 nM
GGACAUUUACAGAAGGGCAAGUUAGAUCGUGGAUAACACGAUCUGACUUGCAGGAUAUGUUGAACAUGAGGAUCACCCAUGUCC,apparent Kd,[1],12.9 nM
same,apparent Kd,[2],10.8 nM
UCUCGCUGGCGAGGAUAUCCUGUGCGGUUCCGGCUCGUGUCUGUUACAUGAGGAUCACCCAUGUGGGAGAAGGUGCCUGUGGCU,apparent Kd,[3],32.7 nM
same,apparent Kd,[4],32.6 nM
AGCUCCGCGGCCACUUAUUGUGCACAUGAGGAUCACCCAUGUCAGGAUAUCCUUGAGCCUCACAAGGAGAAGGGACAUAAGGUU,apparent Kd,[3],643 nM
same,apparent Kd,[4],334 nM
UUCCGGCAUGUAGGAUAUGGAUCCGAUUAGGAUUUAGAAGGACAUGAGGAUCACCCAUGUGCAUUUAAUUAGUCAUUACCGUUU,apparent Kd,[3],41.6 nM
same,apparent Kd,[4],86.5 nM
ACAUGCAUAGCGAUAUGAUCGAGAGAUCAUGUCGCUUUUAAAAGAAGGACAUGAGGAUCACCCAUGUAGGAUAUGGGAGCAUGA,apparent Kd,[1],53.4 nM
same,apparent Kd,[2],13.2 nM
CCAGCGCGUGUGAGGAUAUGCUGGUCCUUGGAUCAGCAGAAGGCACAUGAGGAUCACCCAUGUGAGUGCGUUGG,apparent Kd,[3],15.7 nM
same,apparent Kd,[4],47.2 nM
UGGUGAAGUGUAGGAUAUGGAGAUGGGUUUUGGCCAGAAGGACAUGAGGAUCACCCAUGUGGUAGAGGGUUGGUGGUAGCUCGU,apparent Kd,[3],62.4 nM
same,apparent Kd,[4],49.8 nM
UAUUUUAACUAAGGAUAUCUAUAUUAUUUUGAAACAUGAGGAUCACCCAUGUUCAUGGGAUUAUAGGAGAAGGUAGAUGAAUAA,apparent Kd,[1],14.6 nM
same,apparent Kd,[2],9.54 nM
GUGGUCAGACAUGAGGAUCACCCAUGUGGAAUAAAUAAGGACUAGGAUAUGGAAUAUAGGAUAUACCAGAAGGAGUGGUUGGUG,apparent Kd,[1],56.4 nM
same,apparent Kd,[2],60 nM
AGCGGCGCGGGCCACCGCAAAACCAGAAGGACAUGAGGAUCACCCAUGUAACAAAACAGGGCGGUGUAGGAUAUGGCAGACCCG,apparent Kd,[3],14.7 nM
same,apparent Kd,[4],23.8 nM
CGCGAUAGCAUAGGAUAUUGAUACAUGAGGAUCACCCAUGUCAACCAUGAAGCUCGAAUUGUUGACAAGAAGGAUGAGGUCGCG,apparent Kd,[1],81.3 nM
same,apparent Kd,[2],55.3 nM
GGAUAGGACAGAGGAUAUACGUGCUAGAGAUACUAGCUAAAUUUCCUCACAUGAGGAUCACCCAUGUAGAAGGCUGUCCUAUCG,apparent Kd,[3],15 nM
same,apparent Kd,[4],412 nM
GUAUCUUACUGAGGAUAUUUACGAUUAGUGUAGACAUGAGGAUCACCCAUGUGGCGUUAGUCACGGGAGAAGGCAGUUUGAUAC,apparent Kd,[1],82.5 nM
same,apparent Kd,[2],21.3 nM
AUAAUUUUAUAUUUCUUUUUAUUCAGAAGGCAUAACAUGAGGAUCACCCAUGUAAAUUAAUGUUAUGAGGAUAUGAUUUGGUUA,apparent Kd,[3],24.2 nM
same,apparent Kd,[4],105 nM
GCUUCGGCUGUGAGGAUAUGGCUUCGGAAAUGAAGUUAGAAGGCACAUGAGGAUCACCCAUGUAAGGUUGAAGU,apparent Kd,[3],21.7 nM
same,apparent Kd,[4],17.8 nM
AGUUCCUCCGCAGGAUAUGUGCUCUUUAUCACAUGAGGAUCACCCAUGUCAGCCUAAACGGCGAGACAGAAGGGUGGUGGUGCC,apparent Kd,[1],172 nM
same,apparent Kd,[2],177 nM
GGCGCAUUUGUGGCGUAUAGGUCGAAGGAUAUCACGUGCCGCCUAGUACAUGAGGAUCACCCAUGUGAGAAGGUCGAACUUAAC,apparent Kd,[3],19.3 nM
same,apparent Kd,[4],83.5 nM
UAUAUAUAGUAAGGAUAUGUAUUAAUCUUAUAAACAGAAGGUACUGACAUGAGGAUCACCCAUGUUUUAGUGUGGGCAUGUAGA,apparent Kd,[3],78.1 nM
same,apparent Kd,[4],103 nM
UAAUCGUUGCAGAAGGUUAUUUUUUUAACAAGUCUCUUAACAUGAGGAUCACCCAUGUUUUUGAUGAAGGAUAUGCAACGGUAG,apparent Kd,[3],5.89 nM
same,apparent Kd,[4],6.15 nM
GCAGCGCCUGACAUGAGGAUCACCCAUGUUAAAUUGUUAAGUCAGGAUAUAGUCUAGAAACUAGACUAGAAGGGAUAUGCUGCU,apparent Kd,[1],9.96 nM
same,apparent Kd,[2],8.57 nM
AGCUACGUUUCGUAGCAGUGUCAUCGAGAAGGCCUCAUAACAUGAGGAUCACCCAUGUUUGCAUGGGAGGAUAUCGAUGAUACA,apparent Kd,[1],206 nM
same,apparent Kd,[2],56.4 nM
AGUGACGAUACAGGAUAUGCUGGACUUUGUCCAGCAGAAGGGUAUUAACAUGAGGAUCACCCAUGUUUCGUCACCAAAUUUAAU,apparent Kd,[1],39.5 nM
same,apparent Kd,[2],8.22 nM
AAGAAGUGAGGAUAUGCUGCUCGUCACUUGCGUGAUGAGUAGCAGAAGGCACAUGAGGAUCACCCAUGUAAAGA,apparent Kd,[3],44 nM
same,apparent Kd,[4],53 nM
GCGUUGUUGUAGAAGGUACAUGAAUACUUUUAAUACCUCAAGUAACAUGAGGAUCACCCAUGUAGUAAGGAUAUACAUGAACGC,apparent Kd,[1],35.4 nM
same,apparent Kd,[2],30.2 nM
CGGAUGUGAGGAUAUACAUGAGGAUCACCCAUGUGAGCCAGCUAGAUGACUGGCUCGUGUAGAAGGCACGUCUG,apparent Kd,[3],13.5 nM
same,apparent Kd,[4],29.3 nM
GUCGGAAACGACAAUGAUAGGACUGAGGAUAUACAUAAGUUAGUCCACACAUGAGGAUCACCCAUGUAGAAGGCAGUCCUAUCU,apparent Kd,[3],29.5 nM
same,apparent Kd,[4],357 nM
AACGAGCAAGAUUAUUAUGAAUAAACAUGAGGAUCACCCAUGUAGGAUAUGCAGUGGAAUACACUGCAGAAGGACAUAAGCUCG,apparent Kd,[3],7.2 nM
same,apparent Kd,[4],19 nM
CUGAUGUGAGGAUAUCUAAAAGAAACUGGGCAAAAUACCAGAGAGAAGGCACAUGAGGAUCACCCAUGUAACGA,apparent Kd,[3],19.1 nM
same,apparent Kd,[4],69.5 nM
UUGGACGUCGUAGGAUAUGUAGGAUAUUCCUACAUGAGGAUCACCCAUGUUGACAUGGAAGAAGGACAGAAGGUCGAUGUCCAU,apparent Kd,[1],602 nM
same,apparent Kd,[2],9.86 nM
UUUAUGGGACAGAAGGGCAUUUACAUGAGGAUCACCCAUGUUCAUCAUUGCAGGAUAUGUAUAACAUGAGGAUCACCUAUGUAC,apparent Kd,[1],604 nM
same,apparent Kd,[2],106 nM
GACCGCGAGGGAGGAUAUGGAGCCUUAUUGGCUCCAGAAGGUCCAUAAGGGACAUGAGGAUCACCCAUGUGGGUUGAAGCGGUC,apparent Kd,[1],155 nM
same,apparent Kd,[2],57.2 nM
ACAUUGUAUGUGAGGAUAUCGAUGGGAUGGGUUGUCGAGAAGGCACAUGAGGAUCACCCAUGUGGGAAACAGCA,apparent Kd,[3],39.5 nM
same,apparent Kd,[4],170 nM
CGCCUGUGAGGAUAUCCAUCUGGAUCAGACUAGAUCCUGAUGGAGAAGGCACAUGAGGAUCACCCAUGUCGGCG,apparent Kd,[3],23.1 nM
same,apparent Kd,[4],22.4 nM
GCCAUCGCAUGAGGAUAUGCUCCGGUUUCCGGAGCAGAAGGCAUGUCGUUAGACAUGAGGAUCACCCAUGUAGUUAAGAUGGCA,apparent Kd,[1],999 nM
same,apparent Kd,[2],41.1 nM
ACACUGUGAGGAUAUACAUGAGGAUCACCCAUGUUAAGGAAGUCGUGGUUAAUUUAAGGUAGAAGGCGCUUAUU,apparent Kd,[3],41.3 nM
same,apparent Kd,[4],42.8 nM
AUCAGCUCGUCAGGAUAUACGUCACUGCGUCAGCAGUGUGGUAGGAUCACAUGAGGAUCACCCAUGUAGAAGGGACGAGCUGAU,apparent Kd,[3],23.8 nM
same,apparent Kd,[4],297 nM
UGAAAACAUGAGGAUCACCCAUGUAAAAACAUGGGAGGAUAUUGAAAAAAAAAAAAAAAACAAGAAGGCCCAAAAA,apparent Kd,[1],386 nM
same,apparent Kd,[2],137 nM
CCUAAGGACACAGGAUAUAGCGUGGUGGCUGGGCUCCAACGACAAGCGGCGCUAGAAGGGUGACCACAUGAGGAUCACCCAUGU,apparent Kd,[1],754 nM
same,apparent Kd,[2],218 nM
CACAAGAAAGUCGAAGGUUGAAGUAGAAGGUCUAUAACAUGACAUGAGGAUCACCCAUGUGCCAAGAAGGAUAUGCUUUAAUCG,apparent Kd,[3],7.97 nM
same,apparent Kd,[4],6.53 nM
AAGGCACCUGAGAAGGGUACAUGAGGAUCACCCAUGUGGCUAUUUGUGCGUCGUUGACCAAGUGUACAGGAUAUUAGGGAACGU,apparent Kd,[3],98 nM
same,apparent Kd,[4],32.4 nM
UCGAGUCAUGAGAAGGACUGAUGUUACAUGAGGAUCACCCAUGUCAUGGGUAGGAUAUCAUUGACACGGCCGUACCUCUCUUAC,apparent Kd,[1],355 nM
same,apparent Kd,[2],78.2 nM
AGCUACGUUUCGUAGCAGCUAGGUGAGGAUAUUCAAUUUUUCACAUGAGGAUCACCCAUGUAUGUGAAGAAGGCGCCUAGAAAC,apparent Kd,[1],10.8 nM
same,apparent Kd,[2],5.07 nM
GACGGGCAGCUCGUGAUCCCAUCGCCAGAAGGGCCACAUGAGGAUCACCCAUGUCGUAAAACAAGGCAGGAUAUGGCAGGGAAC,apparent Kd,[1],9.93 nM
same,apparent Kd,[2],5.21 nM
GUUAUGUCAGGAUAUGCUUAUGAUGAGUGCUCAGACAUGAUGCAGAAGGGACAUGAGGAUCACCCAUGUACUGA,apparent Kd,[3],25.4 nM
same,apparent Kd,[4],63.9 nM
AAUAACAGAGGAUAUACUGUUUUAUGUGUUUGUUAUUUUAAACAUGAGGAUCACCCAUGUAGAAGGCUGAGUAA,apparent Kd,[3],27.4 nM
same,apparent Kd,[4],27 nM
UAUUAGAUCCGAGGAUAUCCUUUUUUCUUACAUGAGGAUCACCCAUGUAAAGGGAUUGAGUUGUAGGAGAAGGCGGAUUUAGUU,apparent Kd,[1],33.4 nM
same,apparent Kd,[2],15.1 nM
UUAGAACAUGAGGAUCACCCAUGUGAGGAUAUGCAAUACUAAUAUUAAGAUAAUUAUAGCAGAAGGCACGUAGU,apparent Kd,[3],34.3 nM
same,apparent Kd,[4],47.7 nM
AGCAUGUGAGGAUAUGCAGACUCCGGUAAAUCUGGAGUCCGGUAGAAGGCACAUGAGGAUCACCCAUGUGAGAU,apparent Kd,[3],43.4 nM
same,apparent Kd,[4],119 nM
CGCUGCCACGCAGGAUAUGCAUUGGAUUACAAUGCAGAAGGGCGAUUACAUGAGGAUCACCCAUGUGUCGGCAGUGAAGAAGAG,apparent Kd,[1],657 nM
same,apparent Kd,[2],44.9 nM
